Compound activity (PubChem)
Shown is part of a subset that was picked to be rich in hits.
CHOP UPR activ: apoptotic UPR (CHOP) activation; hit rate 0.34% among 330,000; activation, % at 10 µM; CHO-CHOP luciferase reporter, luminescence; percent of tunicamycin response over DMSO baseline; AID 449763;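 active means at 10 µM dose, activation of 40% or more, normalized to positive control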;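 further: 100% = tunicamycin at 10 µg/mL and 0% = DMSO alone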
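Test system: CHO-CHOP cells, stable luciferase reporter of PERK-eIF2a-CHOP signalling | Quantity: 500 CHO-CHOP cells per well | Buffer or medium: F12 plus 10% serum | Compound dosing: 10 µM single point, 0.5% DMSO | Schedule: 6 h compound treatment, 37 °C | Signal: Luciferase luminescence | Control set: Tunicamycin high control, DMSO low control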
iPSC survival up: hiPSC single-cell survival enhancement; survival enhancement, % at 20 µM; hit rate 0.044% among 360,000; ATPlite luminescence; 100% = ROCK inhibitor wells, 0% = DMSO; in the data active means survival enhancement above about 18%;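 further: cells exposed to compounds for 16 hours before the ATP read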
CHOP inhibitor: blocks CHOP induction under ER stress; inhibition, % at 10 µM; CHO-K1 CHOP-promoter luciferase, tunicamycin-induced, 15-18 h; AID 2732; hit rate 3.8% among 220,000;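 active means compounds that reduced the stress-induced luciferase reporter signal by more than about 70% of percent inhibition, limit read from the data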;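 further: 0% = tunicamycin plus vehicle and 100% = wells without tunicamycin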
Cardio protect: myocardial damage modulation in H9c2 cells; H9c2 cardiomyocytes, H2O2 injury protection, ATPLite, 2 h; hit rate 0.63% among 360,000; AID 588492; protection from H2O2 cell death, % at 20 µM;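 active means compounds giving at least 50% protection of heart cells from peroxide-induced death in the single-dose screen, raw or plate-pattern-corrected value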;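 further: 0% = DMSO wells with peroxide and 100% = DMSO wells without peroxide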
XBP1 UPR activ: activators of adaptive arm of unfolded protein response (XBP1). CHO-XBP1 luciferase reporter, IRE1-XBP1 UPR activation, luminescence; percent of tunicamycin response, DMSO as zero. hit rate 0.33% among 330,000. AID 463104. activation, % at 20 µM;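 active means versus positive control, 20 µM dose yields 30% or more activation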;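 further: 100% = tunicamycin at 10 µg/mL and 0% = DMSO only wells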
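Material: CHO cell line with stable XBP1 luciferase reporter; buffer or medium: F12 medium containing 10% fetal bovine serum; compound: single point, 20 µM final compound, 1% DMSO; incubation: 6 h treatment, 37 °C; measured by: glow luminescence from Steady-Glo reagent; evaluation: activation, % of tunicamycin; control set: tunicamycin high, DMSO low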
UPR CHOP confirm: confirmation of apoptotic unfolded protein response (CHOP) activators; shares compounds with CHOP UPR activ; CHO-CHOP cells, CHOP-luciferase reporter luminescence; percent of tunicamycin response, DMSO as zero; AID 463112; hit rate 64% among 1,000; activation, % at 10 µM; in the data active means activation above about 33%;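 further: 0% = DMSO wells and 100% = tunicamycin 10 µg/mL wells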
* = called active by the depositor; . = not tested or not shown.

SMILES | CHOP UPR activ | iPSC survival up | CHOP inhibitor | Cardio protect | XBP1 UPR activ | UPR CHOP confirm
O=C(Nc1ccc(S(=O)(=O)N2CCOCC2)cc1)c1ccc([N+](=O)[O-])o1 | 139* | 0 | -89 | -18 | -1 | 98*
CC(C)Oc1ccc(CCC(=O)N/N=C/c2ccc3c(c2)OCO3)cc1 | 0 | 0 | . | -11 | -2 | .
Cc1cc(C(=O)CCl)c(C)n1-c1cccc([N+](=O)[O-])c1 | 174* | -2 | 104* | -20 | -3 | 31
O=C(CCN1C(=O)/C(=C/c2cccs2)SC1=S)N1CCCCC1 | 40* | 0 | . | -4 | -3 | 23
C/C(=N\NC(=O)c1cc2ccccc2cc1O)c1ccccn1 | 245* | 0 | . | -4 | 0 | 292*
COc1cc(-c2nc(-c3ccccc3)c(-c3cccs3)[nH]2)cc(OC)c1OC | 4 | -1 | -18 | -4 | 2 | .
Fc1ccc(C2Nc3cccc4cccc(c34)N2)cc1 | 2 | 0 | . | -8 | -3 | .
COc1ccc(-c2cc3ccccc3oc2=O)cc1NC(=S)NC(=O)c1ccc2c(c1)OCCO2 | 87* | 0 | -13 | -10 | 198* | 55*
CCc1nnc(NC(=O)c2nc(S(=O)(=O)Cc3cccc(C)c3)ncc2Cl)s1 | 72* | 0 | . | 13 | -11 | 30
CCC(C)OC(=O)C1=C(C)NC(=O)CC1c1ccccc1OC (stereo not given) | 1 | 4 | 17 | -13 | -4 | .
CC(=O)Nc1ccc2nc(NC(=O)c3ccc([N+](=O)[O-])o3)sc2c1 | 61* | 0 | . | 1 | 1 | 25
COc1cc(/C=C(/C#N)c2nc3ccccc3[nH]2)ccc1OCc1ccc(C(=O)O)o1 | -1 | 7 | -9 | 0 | -3 | .
CCOc1cccc(C(=O)Nc2cccc(-c3nnc(-c4ccccc4)o3)c2)c1 | 7 | -2 | 46 | 49 | -1 | .
CC(C)C[C@H]1CN(CCCC[C@H]2CNC(=O)C(=O)N2Cc2ccccc2)C(=O)C(=O)N1CCC1CCCCC1 | . | 0 | . | . | . | .
COC(=O)C1=C(C)NC(C)=C(C(=O)OC)C1/C=C/c1ccccc1 | 2 | 2 | 20 | 1 | 3 | .
COc1ccccc1N1CCN(/N=C/c2ccc(O)c(O)c2)CC1 | 184* | . | -6 | . | 9 | 101*
O=C(Nc1nc(-c2cc3ccccc3o2)cs1)c1ccc(S(=O)(=O)N2CCCC2)cc1 | 9 | 0 | 60 | -27 | 1 | .
COc1ccc(-c2c(-c3ccc4c(c3)OCO4)c3ccccc3n2C)cc1 | . | -2 | . | -29 | . | .
Cc1ccc([C@H]2C[C@H](O)[C@@H](n3cc(C4CC4)nn3)CN2Cc2cccs2)cc1 | . | 0 | . | 1 | . | .
CCOc1ccc(NC(=O)CN2C(=O)S/C(=C/c3cccn3C)C2=O)cc1 | 3 | -1 | -7 | -9 | -4 | .
Cc1cc2c(cc1C)CSC(c1ccccc1OC(=O)C(C)(C)C)SC2 | 1 | 0 | -19 | -22 | -2 | .
CN(CC(=O)Nc1cccc(Cl)c1)S(=O)(=O)/C=C/c1ccccc1 | . | 3 | . | -18 | . | .
C=CCNC(=S)N/N=C(\C)c1ccccn1 | 211* | -4 | 40 | 36 | 1 | 203*
Cc1cc(C(=O)CCl)c(C)n1CCc1ccccc1 | 196* | . | 33 | . | 6 | 204*
CCN(CC)C(=O)C1=C(C)N(CCCOC)C(=O)C(CC(=O)NC2CCCCC2)C1 (stereo not given) | . | 5 | . | 5 | . | .
SMILES | CHOP UPR activ | iPSC survival up | CHOP inhibitor | Cardio protect | XBP1 UPR activ | UPR CHOP confirm
O=C(NCc1ccc2c(c1)OCO2)c1nc(S(=O)(=O)Cc2ccccc2F)ncc1Cl | 43* | 0 | . | -16 | -9 | 18
Cc1ccc(F)c(S(=O)(=O)NC(=O)C2(C)CCN2C(=O)Cc2cccc3ccccc23)c1 (stereo not given) | . | -2 | . | -4 | . | .
CC(=O)Nc1cc(NC(C)=O)cc(C(=O)OC(C)C(=O)Nc2ccc(S(=O)(=O)N3CCCC3)cc2)c1 (stereo not given) | 0 | 1 | . | 0 | -4 | .
CCCn1nc(NC(=O)c2cccs2)c2cc3ccccc3nc21 | -1 | -1 | 27 | 8 | 3 | .
CCc1nnc(NC(=O)c2nc(S(=O)(=O)Cc3ccccc3)ncc2Cl)s1 | 59* | 0 | . | -16 | -9 | 13
COc1ccc(/C=C2\SC(c3ccc(C)cc3)=NC2=O)cc1OC | -1 | -1 | 37 | 14 | 4 | .
C=C(C)COc1ccc2c(C)c(C)c(=O)oc2c1OCC(=C)C | -2 | 1 | 66 | -25 | -7 | .
Oc1ccc(/C=N/Nc2cc(N3CCCC3)nc(N3CCCC3)n2)cc1O | 126* | 1 | 12 | 33 | 18 | 124*
Cn1nnnc1Sc1ncnc2scc(-c3cc4ccccc4o3)c12 | 86* | -2 | . | -17 | -7 | 118*
CCOc1ccc2c(c1)C(=NNC(=O)c1ccncc1)c1cc(OCC)ccc1-2 | 50* | 0 | -5 | 42 | 5 | 43*
CN(C)CCNc1ncnc2c1ncn2[C@H]1CN(Cc2ccco2)C[C@@H](CO)O1 | . | -2 | . | -2 | . | .
C=C(C(=O)c1ccccc1)C(C(=C)C(=O)c1ccccc1)c1ccc(OC)cc1 | 62* | -1 | 56 | -11 | 0 | 65*
Cc1ccccc1/C=C/C(=O)c1ccc([N+](=O)[O-])o1 | 112* | . | . | . | 0 | 68*
O=C(Nc1ccc(S(=O)(=O)N2CCCC2)cc1)c1ccc([N+](=O)[O-])o1 | 47* | -3 | . | 41 | -3 | 91*
O=C(CC[C@H]1O[C@@H](n2cnc3c(NC(=O)c4ccccc4)ncnc32)[C@H](O)[C@@H]1O)N[C@@H](CO)c1ccccc1 | . | 0 | . | 2 | . | .
CC(=O)Nc1ccc(C(=O)N2CCCCC2c2cc(C(=O)Nc3ccccc3Cl)no2)cc1 (stereo not given) | . | 2 | . | -6 | . | .
O=c1[nH]c2cc3c(cc2cc1C(c1nnnn1Cc1ccccc1)N1CCCc2ccccc21)OCO3 (stereo not given) | 265* | . | 25 | . | 12 | 2
CCOC(=O)c1c(C)oc2c1c(C(c1ccccc1)N1CCOCC1)c(O)c1ccccc12 (stereo not given) | 62* | -3 | -23 | -18 | 11 | 73*
COc1ccc(C(=O)Nc2ccc(Cl)cc2C(=O)NCc2ccco2)cc1 | 0 | 1 | 7 | -4 | 2 | .
